Values joined by “and” are separate entries in the source; they are usually repeats but may differ in a detail not shown here. Identical values can stand only once. “Also recorded” adds a separate entry of the source.
Columns and labels:
[1] = Pharmacokinetics of 2DG in plasma; type: in vivo, patients
Outline: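 Blood samples (5 ml each) were drawn predose, hourly to 6 hr after oral 2DG on cycle 1 day 1, at 24 and 48 hr after cycle 1 day 1, and again on cycle 2 day 1. Plasma extracts were derivatized to 2-aminobenzoic acid derivatives, and 2DG was quantified by HPLC with fluorometric detection.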

FDG uptake = assay: FDG-PET imaging at baseline and day 2: effect of 2DG on FDG uptake; type: in vivo, patients
Outline: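 FDG-PET scans were taken at baseline, cycle 1 day 2 and cycle 2 day 15, with 2DG given orally on days 1–14 of 21-day cycles. FDG uptake was expressed as SUV at a selected tumor site divided by liver SUV, with liver serving as the control. Baseline and day 2 ratios were compared in nine patients.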

[2] = type: in vivo, patients
[3] = tested on: castrate-resistant prostate cancer (CRPC); assay: Clinical outcome; type: in vivo, patients
Outline: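 Oral 2DG, aqueous solution formulated at 100 mg/ml in water, given daily on days 1–14 of 21-day cycles. Dose cohorts were 30, 45 and 60 mg/kg. Each dose was given 1 hr before breakfast, followed by a ~50 ml water rinse of the dosing container. Patients with CRPC were followed for PSA and radiographic disease status across cycles.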

prostate cancer cells = details: cited from earlier work
p62 = p62 protein in peripheral blood mononuclear cells by Western blot; type: in vivo, patients; details: PBMCs, immunoblot, normalized to α-tubulin
Outline: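 PBMCs were collected from six patients at baseline, 4 hr and 24 hr. Extracts were prepared in Laemmli buffer, resolved by SDS–PAGE and transferred to PVDF. Blots were probed for p62 and α-tubulin, then detected with HRP secondary antibody and ECL. Scanned bands were quantified by optical density, and p62 was normalized to α-tubulin.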

[4] = cycle 1, 30 mg/kg/day oral, n = 3, mean ± SD
[5] = cycle 1, 45 mg/kg/day oral, n = 4, mean ± SD
[6] = cycle 1, 60 mg/kg/day oral, n = 4, mean ± SD
[7] = cycle 2, 30 mg/kg/day oral, n = 3, mean ± SD
[8] = cycle 2, 45 mg/kg/day oral, n = 4, mean ± SD
[9] = cycle 2, 60 mg/kg/day oral, n = 4, mean ± SD

Molecule O=CC[C@@H](O)[C@H](O)[C@H](O)CO [2DG, 2-deoxyglucose] has an AUC [1, 4] of 821.2±236.2 μmol/Lhr, a Clearance [1, 4] of 232.0 ± 63.8 mL/h and a Cmax [1, 4] of 277 ± 18.6 µM. The AUC [1, 5] was 1107.7±213.3 μmol/Lhr, the Clearance [1, 5] was 243.3 ± 49.4 mL/h and the Cmax [1, 5] was 449 ± 168 µM. It also gave an AUC [1, 6] of 2086.2±743.2 μmol/Lhr, a Clearance [1, 6] of 185.0 ± 52.6 mL/h and an AUC [1, 7] of 751.3 ± 181.7 μmol/Lhr. It also gave a Clearance [1, 7] of 246.3 ± 56.6 mL/h, an AUC [1, 8] of 1087.1 ± 441.8 μmol/Lhr and a Clearance [1, 8] of 270.4 ± 126.4 mL/h. For the same molecule, the AUC [1, 9] was 1226.9 ± 571.2 μmol/Lhr, the Clearance [1, 9] was 314.9 ± 108.7 mL/h and the “dose dependence of pharmacokinetics” value ([1]; dose levels 30, 45 and 60 mg/kg) was “linear pharmacokinetics; also recorded: linear with dose level”. For the same molecule, the Cmax ([1]; human, plasma, po, 30 mg/kg, Cmax, dose level 30 mg/kg oral) was 45 µg/mL, the Cmax ([1]; human, plasma, po, 45 mg/kg, Cmax, dose level 45 mg/kg oral) was 73.7 µg/mL and the Cmax ([1]; human, plasma, po, 60 mg/kg, Cmax, dose level 60 mg/kg oral) was 122 µg/mL. For the same molecule, the blood concentrations reached ([1]; single agent, highest concentrations reached in this study) was 700 µM, the “patients with decreased FDG uptake by day 2 of therapy” value (FDG uptake; FDG-PET, dose level 2 or 3) was “Five of eight and five” and the “Day 2 SUV (ratio site/liver)” value (FDG uptake; patient 5, lung, dose level 2, chest, baseline 6.3) was 11.6. For the same molecule, the “Day 2 SUV (ratio site/liver)” value (FDG uptake; patient 6, cervical, dose level 2, mediastinum, baseline 4.3) was 2, the “Day 2 SUV (ratio site/liver)” value (FDG uptake; patient 7, prostate, dose level 3, L1 vertebral body, baseline 1.2) was 1 and the “Day 2 SUV (ratio site/liver)” value (FDG uptake; patient 8, prostate, dose level 3, ischium, baseline 2.8) was 2.0. For the same molecule, the “Day 2 SUV (ratio site/liver)” value (FDG uptake; patient 11, prostate, dose level 2, ilium, baseline 3.8) was 3, the dose-limiting toxicity ([2]; human, in vivo, 60 mg/kg, 3 weeks) was “grade 3 asymptomatic QTc prolongation” and the “patients with grade 2 fatigue” value ([2]; in vivo) was “three”. The tolerability ([2]; in vivo, 45 mg/kg) was “well tolerated”, the QT interval ([2]; in vivo, 60 mg/kg) was “prolonged” and the “recommended phase II dose” value ([2]; oral, days 1–14 of a 21-day cycle) was 45 mg/kg. The “cycles on study with radiographically stable disease” value ([3]; individual patients with CRPC) was 8 cycles and 12 cycles and 21 cycles, the “declines in PSA” value ([3]; seven patients with prostate cancer who completed study therapy) was “no declines” and the “effect in prostate cancer cell lines” value (prostate cancer cells; autophagy a mechanism of resistance) was “cytotoxic effect”. For the same molecule, the “effect on prostate cancer cells” value (prostate cancer cells; preclinical studies) was “cytotoxic” and the “patients with a decrease in p62 level at 24 hr” value (p62) was “Five of six”.
